Our source for the GFP response vs DMSO, GFP response relative to DMSO and GFP response, % of DMSO values is PubChem BioAssay.

A short description of test [1]: RPL19A-GFP modulators, yeast TOR pathway, confirmation, cell-based, S. cerevisiae, flow cytometry, cherry picks, mother/daughter gates (AID 2270;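 active = GFP response below 50% of the DMSO control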). The settings on record: S. cerevisiae RPL19A-GFP strain, 3 h, at 10 µM, stronger effect = lower value, 100 = same GFP as DMSO wells.
Test [2] in a line: LAP4-GFP expression modulators in yeast, confirmation, cell-based, cherry picks, flow cytometry, mother/daughter gates (AID 2271;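 active = GFP response above 150% of the DMSO control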;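 note: ratio of sample to DMSO plate mean so 100% equals DMSO level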). The settings on record: S. cerevisiae LAP4-GFP strain, 3 h, at 10 µM, stronger effect = higher value, 100 means same as DMSO control. The procedure, abridged: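 System: Alexa 633-stained baker's yeast GFP-fusion strain; quantity: 0.2 OD600 cells; timing: compound exposure 3 h at 30 °C, end-over-end rotation; detection: HT flow cytometry, GFP fluorescence channel; measure: per-gate (all, mother, daughter) GFP response vs DMSO; control set: DMSO-only negative wells, rapamycin 400 ng/mL positive wells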

Test [3] is described as follows: modulators of MEP2-GFP levels in yeast, confirmation, S. cerevisiae, flow cytometry GFP, cherry picks (AID 2272;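 active = GFP response above 150% of the DMSO control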;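 note: ratio of well signal to plate DMSO mean so 100% equals DMSO level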). The settings on record: S. cerevisiae MEP2-GFP strain, 3 h, at 10 µM, stronger effect = higher value.
Test [4] can be described thus: AGP1-GFP expression modulators, hit retest, confirmation, cell-based, flow cytometry, S. cerevisiae, cherry picks (AID 2273).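 Note: median GFP channel fluorescence over the whole cell population gate.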 The settings on record: S. cerevisiae AGP1-GFP strain, 3 h, at 10 µM.
Test [5] in a line: modulators of CIT2-GFP expression in yeast, confirmation, S. cerevisiae, GFP fusion, cherry picks, mother/daughter gates (AID 2274). Conditions: S. cerevisiae CIT2-GFP strain, flow cytometry, 3 h, at 10 µM, stronger effect = higher value.
[6] abbreviates: measured here: daughter cell gate.
Where [7] appears, read: measured here: mother cell gate.
Setting [8] is: measured here: daughter cell gate response.
Where [9] appears, read: measured here: mother cell gate response.

The structures appear in SMILES notation. Calls of active or inactive are those of the source.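 Rule for the calls, unless noted: active = GFP response above 150% of the DMSO level; inconclusive = fewer than 70 events counted for a yeast strain; inactive = the rest.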

As for `COc1ccccc1C(=O)NNC(=O)C(=O)Nc1cccc(Cl)c1C`, the GFP response vs DMSO in test [1] was 106% (inactive); in test [1] (setting [6]), 111%; in test [1] (setting [7]), 101%; in test [3] it was 116% (inactive). The results for the GFP response relative to DMSO in test [2], in test [2] (setting [8]) and in test [2] (setting [9]) were 112% (inactive), 118% and 109%, respectively. The GFP response, % of DMSO in test [4] was 109% (inactive); in test [5] it was 119% (inactive); in test [5] (setting [6]), 122%; in test [5] (setting [7]), 113%.
For `CCOc1ccc(C(=O)/C=C/c2ccccc2C(F)(F)F)cc1`, the GFP response vs DMSO in test [1] was 98.2% (inactive); in test [1] (setting [6]), 96.9%; in test [1] (setting [7]), 99%; in test [3], 100% (inactive). The GFP response relative to DMSO in test [2] is 97.9% (inactive); in test [2] (setting [8]) it was 99.2%; in test [2] (setting [9]), 96.1%. Further, the GFP response, % of DMSO in test [4] is 99.1% (inactive); in test [5], 104% (inactive); in test [5] (setting [6]), 105%; in test [5] (setting [7]), 103%.
For `CC(C)c1nnc(NC(=O)c2nc(S(=O)(=O)Cc3ccccc3)ncc2Cl)s1`, the GFP response vs DMSO in test [1] is 98.5% (inactive); in test [1] (setting [6]) it was 101%; in test [1] (setting [7]), 95.4%; in test [3] it was 106% (inactive). The values for the GFP response relative to DMSO in test [2], in test [2] (setting [8]) and in test [2] (setting [9]) were 102% (inactive), 101% and 100%, respectively. The GFP response, % of DMSO was 102% (inactive) in test [4], 100% (inactive) in test [5], 99.3% in test [5] (setting [6]) and 99.3% in test [5] (setting [7]).
As to `O=C1c2ccsc2SCCN1Cc1ccccc1`, the GFP response vs DMSO was 93.8% (inactive) in test [1], 92.9% in test [1] (setting [6]), 94.8% in test [1] (setting [7]) and 94.1% (inactive) in test [3]. Also, the GFP response relative to DMSO was 112% (inactive) in test [2], 109% in test [2] (setting [8]) and 114% in test [2] (setting [9]). The GFP response, % of DMSO in test [4] is 101% (inactive); in test [5] it was 92.6% (inactive); in test [5] (setting [6]) it was 91.7%; in test [5] (setting [7]) it was 90.2%.
Take `Cc1cc(N2CCCCC2)n2nc(C)c(-c3ccccc3)c2n1`: the GFP response vs DMSO is 99.7% (inactive) in test [1], 97.3% in test [1] (setting [6]), 100% in test [1] (setting [7]) and 97.8% (inactive) in test [3]. Moreover, the GFP response relative to DMSO in test [2] is 95% (inactive); in test [2] (setting [8]) it was 97.2%; in test [2] (setting [9]) it was 96.2%. For the same compound, the GFP response, % of DMSO in test [4] is 95% (inactive); in test [5], 97.8% (inactive); in test [5] (setting [6]), 96.5%; in test [5] (setting [7]), 97.7%.
For `Cc1cc(C)c(S(=O)(=O)NCC23C=CC(O2)C2C(=O)N(c4ccccc4)C(=O)C23)c(C)c1` (centres undefined), the GFP response vs DMSO in test [1] was 102% (inactive); in test [1] (setting [6]), 103%; in test [1] (setting [7]) it was 103%; in test [3], 102% (inactive). For the same compound, the GFP response relative to DMSO in test [2] is 105% (inactive); in test [2] (setting [8]), 105%; in test [2] (setting [9]), 108%. Further, the GFP response, % of DMSO in test [4] was 100% (inactive); in test [5], 104% (inactive); in test [5] (setting [6]), 101%; in test [5] (setting [7]), 105%.
As for `CCn1c(=O)c(C(=O)NCc2ccc(OC)cc2)c(O)c2ccccc21`, the GFP response vs DMSO in test [1] is 98.5% (inactive); in test [1] (setting [6]), 99.5%; in test [1] (setting [7]), 98.4%; in test [3], 106% (inactive). Also, the GFP response relative to DMSO in test [2] is 97.7% (inactive); in test [2] (setting [8]), 102%; in test [2] (setting [9]), 97.4%. In addition, the GFP response, % of DMSO in test [4] is 100% (inactive); in test [5], 101% (inactive); in test [5] (setting [6]), 101%; in test [5] (setting [7]), 100%.
With `Cc1n[nH]c(C)c1N1C(=O)c2cccc3cc(Br)cc(c23)C1=O`, the GFP response vs DMSO in test [1] is 95.2% (inactive); in test [1] (setting [6]) it was 95.9%; in test [1] (setting [7]) it was 97%; in test [3], 99% (inactive). In addition, the values for the GFP response relative to DMSO in test [2], in test [2] (setting [8]) and in test [2] (setting [9]) were 99.5% (inactive), 99.1% and 99.4%, respectively. Besides, the GFP response, % of DMSO was 105% (inactive) in test [4], 102% (inactive) in test [5], 101% in test [5] (setting [6]) and 99.3% in test [5] (setting [7]).
For `COc1ccccc1N1C(=O)CC(Sc2ncccc2C(=O)O)C1=O` (centres undefined), the GFP response vs DMSO in test [1] is 100% (inactive); in test [1] (setting [6]), 98.4%; in test [1] (setting [7]), 100%; in test [3], 100% (inactive). Further, the GFP response relative to DMSO is 95% (inactive) in test [2], 95.6% in test [2] (setting [8]) and 97.2% in test [2] (setting [9]). Further, the GFP response, % of DMSO was 99.2% (inactive) in test [4], 100% (inactive) in test [5], 99.7% in test [5] (setting [6]) and 99.8% in test [5] (setting [7]).
